Data reported in ChEMBL document CHEMBL3217529, “Carbocyclic 5'-nor "reverse" fleximers. Design, synthesis, and preliminary biological activity” (Medchemcomm, 2011).

How the values were obtained:
Human betaherpesvirus 5 [1] = assay: Antiviral activity against human cytomegalovirus AD169 infected in human HEL cells assessed as inhibition of virus-induced cytopathicity after 7 days by Giemsa staining-based microscopic analysis; format: functional, organism-based; conditions: Human betaherpesvirus 5, AD169, HEL, 168 h
Method in brief: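 Confluent HEL fibroblasts infected with HCMV AD-169 or Davis at 100 PFU/well for 2 h, then residual virus removed. Medium with graded compound concentrations added, in duplicate. After 7 days at 37 °C, cells ethanol-fixed and Giemsa-stained, and cytopathogenicity read microscopically. EC50 taken from plots of % cytopathogenicity versus concentration.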

Influenza A virus H3N2 = assay: Antiviral activity against Influenza A virus H3N2 infected in MDCK cells assessed as inhibition of virus-induced cytopathicity; format: functional, organism-based
[2] = Cytotoxicity against MDCK cells assessed as concentration required to cause microscopically visible alternation of cell morphology; format: cell-based, Canis lupus familiaris; conditions: dog
Method in brief: (§1)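 Confluent cultures (MDCK nearly confluent) exposed to 5-fold serial compound dilutions alongside the antiviral assays. MCC is the lowest concentration producing a microscopically visible change in cell morphology.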

Human alphaherpesvirus 3 [3] = assay: Antiviral activity against wild type Varicella-zoster virus Oka infected in human HEL cells assessed as reduction of viral plaque formation after 5 days; format: functional, organism-based; conditions: Human alphaherpesvirus 3, strain Oka vaccine, 120 h
Method in brief: (§2)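 Confluent HEL cells were inoculated with 20 PFU per well. After 2 h, residual virus was removed and compound dilutions were added, in duplicate.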

[4] = tested on: Vesicular stomatitis virus; assay: Antiviral activity against Vesicular stomatitis virus infected in human HeLa cells assessed as inhibition of virus-induced cytopathicity; format: functional, organism-based
[5] = Cytotoxicity against human HeLa cells assessed as concentration required to cause microscopically visible alternation of cell morphology; format: cell-based; method in brief: as §1
[6] = Cytotoxicity against human HEL cells assessed as concentration required to cause microscopically visible alternation of cell morphology; format: cell-based; method in brief: as §1
Human betaherpesvirus 5 [7] = assay: Antiviral activity against human cytomegalovirus Davis infected in human HEL cells assessed as inhibition of virus-induced cytopathicity after 7 days by Giemsa staining-based microscopic analysis; format: functional, organism-based; conditions: Human betaherpesvirus 5, Davis, 168 h
Method in brief: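 Confluent HEL fibroblasts were infected with 100 PFU per well. After 2 h, residual virus was removed and compound-containing medium was added, in duplicate. At 7 days at 37 °C, cells were ethanol-fixed and Giemsa-stained, and cytopathogenicity was assessed microscopically.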

Human alphaherpesvirus 2 = assay: Antiviral activity against Herpes simplex virus type 2 G infected in human HEL cells assessed as inhibition of virus-induced cytopathicity; format: functional, organism-based; conditions: Human alphaherpesvirus 2, strain G
Sindbis virus = assay: Antiviral activity against Sindbis virus infected in African green monkey Vero cells assessed as inhibition of virus-induced cytopathicity; format: functional, organism-based
Influenza A virus = assay: Antiviral activity against Influenza A virus H1N1 infected in MDCK cells assessed as inhibition of virus-induced cytopathicity; format: functional, organism-based
[8] = tested on: Respiratory syncytial virus; assay: Antiviral activity against Respiratory syncytial virus infected in human HeLa cells assessed as inhibition of virus-induced cytopathicity; format: functional, organism-based
[9] = Cytotoxicity against African green monkey Vero cells assessed as concentration required to cause microscopically visible alternation of cell morphology; format: cell-based; conditions: chlorocebus sabaeus; method in brief: as §1
Coxsackievirus B4 [10] = assay: Antiviral activity against Coxsackievirus B4 infected in African green monkey Vero cells assessed as inhibition of virus-induced cytopathicity; format: functional, organism-based; conditions: Enterovirus B
Influenza B virus = assay: Antiviral activity against Influenza B virus infected in MDCK cells assessed as inhibition of virus-induced cytopathicity; format: functional, organism-based
[11] = tested on: Vesicular stomatitis virus; assay: Antiviral activity against Vesicular stomatitis virus infected in human HEL cells assessed as inhibition of virus-induced cytopathicity; format: functional, organism-based
Coxsackievirus B4 [12] = assay: Antiviral activity against Coxsackievirus B4 infected in human HeLa cells assessed as inhibition of virus-induced cytopathicity; format: functional, organism-based; conditions: Enterovirus B
Method in brief: (§3)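 Confluent cell monolayers in 96-well plates inoculated with 100 CCID50 of virus alongside 5-fold serial dilutions of compound. Cytopathicity scored once it was complete in untreated infected controls.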

Human alphaherpesvirus 3 [13] = assay: Antiviral activity against thymidine kinase-deficient Varicella-zoster virus 07-1 infected in human HEL cells assessed as reduction of viral plaque formation after 5 days; format: functional, organism-based; conditions: Human alphaherpesvirus 3, 07-1, HEL, 120 h; method in brief: as §2
[14] = tested on: Human immunodeficiency virus 1; assay: Antiviral activity against HIV-1 3B infected in human CEM cells assessed as inhibition of virus-induced giant cell formation after 4 days by microscopic analysis; format: functional, organism-based; conditions: Human immunodeficiency virus 1, 3B, CCRF-CEM, 96 h
Method in brief: (§4)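 CEM cells (~3 × 10^5 cells per cm3) were infected with 100 CCID50 of virus per mL and seeded into wells containing compound dilutions. After 4 days at 37 °C, giant cell formation was examined microscopically.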

[15] = tested on: Human immunodeficiency virus 2; assay: Antiviral activity against HIV-2 ROD infected in human CEM cells assessed as inhibition of virus-induced giant cell formation after 4 days by microscopic analysis; format: functional, organism-based; conditions: Human immunodeficiency virus 2, ISOLATE ROD, CCRF-CEM, 96 h; method in brief: as §4
Human alphaherpesvirus 1 [16] = assay: Antiviral activity against Herpes simplex virus type 1 KOS infected in human HEL cells assessed as inhibition of virus-induced cytopathicity; format: functional, organism-based; conditions: Human alphaherpesvirus 1, KOS
Vaccinia virus = assay: Antiviral activity against Vaccinia virus infected in human HEL cells assessed as inhibition of virus-induced cytopathicity; format: functional, organism-based; conditions: Orthopoxvirus vaccinia
Human alphaherpesvirus 1 [17] = assay: Antiviral activity against thymidine kinase-deficient Herpes simplex virus type 1 infected in human HEL cells assessed as inhibition of virus-induced cytopathicity; format: functional, organism-based; conditions: Human alphaherpesvirus 1, HEL
Punta Toro virus = assay: Antiviral activity against Punta Toro virus infected in African green monkey Vero cells assessed as inhibition of virus-induced cytopathicity; format: functional, organism-based
[18] = tested on: Mammalian orthoreovirus 1; assay: Antiviral activity against Reovirus 1 infected in African green monkey Vero cells assessed as inhibition of virus-induced cytopathicity; format: functional, cell-based; conditions: Mammalian orthoreovirus 1, Vero
Human respirovirus 3 = assay: Antiviral activity against Parainfluenza virus 3 infected in African green monkey Vero cells assessed as inhibition of virus-induced cytopathicity; format: functional, organism-based; conditions: Human respirovirus 3, Vero; method in brief: as §3

SMILES: O=c1[nH]c(=O)n(C2C=CC(O)C2)cc1-c1cccs1 (stereo unspecified)
- EC50 (Human betaherpesvirus 5 [1]): 1.8 µM
- EC50 (Influenza A virus H3N2): > 0.8 µM
- MCC [2]: 4 µM
- EC50 (Human alphaherpesvirus 3 [3]): 1.6 µM
- EC50 [4]: 4 µM
- MCC [5]: 20 µM
- MCC [6]: ≥ 4 µM
- EC50 (Human betaherpesvirus 5 [7]): 1.8 µM
- EC50 (Human alphaherpesvirus 2): > 4 µM
- EC50 (Sindbis virus): > 4 µM
- EC50 (Influenza A virus): > 0.8 µM
- EC50 [8]: > 4 µM
- MCC [9]: 20 µM
- EC50 (Coxsackievirus B4 [10]): > 4 µM
- EC50 (Influenza B virus): > 0.8 µM
- EC50 [11]: > 4 µM
- EC50 (Coxsackievirus B4 [12]): > 4 µM
- EC50 (Human alphaherpesvirus 3 [13]): 1.6 µM
- EC50 [14]: > 2 µM
- EC50 [15]: > 2 µM
- EC50 (Human alphaherpesvirus 1 [16]): > 4 µM
- EC50 (Vaccinia virus): > 4 µM
- EC50 (Human alphaherpesvirus 1 [17]): > 4 µM
- EC50 (Punta Toro virus): > 4 µM
- EC50 [18]: > 4 µM
- EC50 (Human respirovirus 3): > 4 µM

SMILES: O=c1[nH]c(=O)n(C2C=CC(O)C2)cc1-c1cncs1 (stereo unspecified)
- EC50 (Human betaherpesvirus 5 [1]): > 20 µM
- EC50 (Influenza A virus H3N2): > 20 µM
- MCC [2]: 100 µM
- EC50 (Human alphaherpesvirus 3 [3]): 47 µM
- EC50 [4]: > 100 µM
- MCC [5]: > 100 µM
- MCC [6]: ≥ 100 µM
- EC50 (Human betaherpesvirus 5 [7]): > 20 µM
- EC50 (Human alphaherpesvirus 2): > 100 µM
- EC50 (Sindbis virus): > 100 µM
- EC50 (Influenza A virus): > 20 µM
- EC50 [8]: > 100 µM
- MCC [9]: > 100 µM
- EC50 (Coxsackievirus B4 [10]): > 100 µM
- EC50 (Influenza B virus): > 20 µM
- EC50 [11]: > 100 µM
- EC50 (Coxsackievirus B4 [12]): > 100 µM
- EC50 (Human alphaherpesvirus 3 [13]): 47 µM
- EC50 [14]: > 50 µM
- EC50 [15]: > 50 µM
- EC50 (Human alphaherpesvirus 1 [16]): > 100 µM
- EC50 (Vaccinia virus): > 100 µM
- EC50 (Human alphaherpesvirus 1 [17]): > 100 µM
- EC50 (Punta Toro virus): > 100 µM
- EC50 [18]: > 100 µM
- EC50 (Human respirovirus 3): > 100 µM

SMILES: O=c1[nH]c(=O)n(C2C=CC(O)C2)cc1-c1ccco1 (stereo unspecified)
- EC50 [4]: > 100 µM
- MCC [5]: > 100 µM
- MCC [6]: > 100 µM
- EC50 (Human alphaherpesvirus 2): > 100 µM
- EC50 [8]: > 100 µM
- MCC [9]: > 100 µM
- EC50 (Coxsackievirus B4 [10]): > 100 µM
- EC50 [11]: > 100 µM
- EC50 (Coxsackievirus B4 [12]): > 100 µM
- EC50 [14]: > 100 µM
- EC50 [15]: > 100 µM
- EC50 (Human alphaherpesvirus 1 [16]): > 100 µM
- EC50 (Vaccinia virus): > 100 µM
- EC50 (Human alphaherpesvirus 1 [17]): > 100 µM
- EC50 (Punta Toro virus): 20 µM
- EC50 [18]: 100 µM
- EC50 (Human respirovirus 3): > 100 µM

SMILES: NC(=O)c1ncn([C@@H]2O[C@H](CO)[C@@H](O)[C@H]2O)n1 [RIBAVIRIN]
- MCC [2]: > 100 µM
- MCC [5]: > 250 µM
- MCC [6]: > 250 µM
- EC50 (Human alphaherpesvirus 2): > 250 µM
- EC50 (Sindbis virus): > 250 µM
- MCC [9]: > 250 µM
- EC50 (Coxsackievirus B4 [10]): > 250 µM
- EC50 [14]: > 50 µM
- EC50 [15]: > 50 µM
- EC50 (Human alphaherpesvirus 1 [16]): > 250 µM
- EC50 (Vaccinia virus): > 250 µM
- EC50 [18]: > 250 µM
